Source: ChEMBL document CHEMBL3098046, “Fragment-based discovery of 6-azaindazoles as inhibitors of bacterial DNA ligase” (ACS Med Chem Lett, 2013)
≈ marks a conversion by molar mass, not a printed value.

Experiments:
DNA ligase [1] = target: T1, DNA ligase (Staphylococcus aureus, UniProt Q9AIU7); test: Inhibition of C-terminal 6xHis-tagged full length recombinant Staphylococcus aureus DNA ligase (1 to 312) expressed in Escherichia coli BL21 (DE3) using oligonucleotide as substrate after 10 mins by TR-FRET assay
Klebsiella pneumoniae [2] = test: Antibacterial activity against TolC deficient Klebsiella pneumoniae 1161486a after 18 to 24 hrs by broth microdilution method; format: functional
Escherichia coli [3] = test: Antibacterial activity against Escherichia coli 7623 after 18 to 24 hrs by broth microdilution method; format: functional
Haemophilus influenzae [4] = test: Antibacterial activity against Haemophilus influenzae H128 after 18 to 24 hrs by broth microdilution method; format: functional
Acinetobacter baumannii [5] = test: Antibacterial activity against Acinetobacter baumannii BM4454 after 18 to 24 hrs by broth microdilution method; format: functional
Klebsiella pneumoniae [6] = test: Antibacterial activity against Klebsiella pneumoniae 1161486 after 18 to 24 hrs by broth microdilution method; format: functional
Streptococcus pyogenes = test: Antibacterial activity against Streptococcus pyogenes 1307006P after 18 to 24 hrs by broth microdilution method; format: functional
Pseudomonas aeruginosa [7] = test: Antibacterial activity against Pseudomonas aeruginosa PAO(MV) after 18 to 24 hrs by broth microdilution method; format: functional
Escherichia coli [8] = test: Antibacterial activity against TolC deficient Escherichia coli 7623 after 18 to 24 hrs by broth microdilution method; format: functional
[9] = Solubility of the compound; format: physicochemical
Staphylococcus aureus [10] = test: Antibacterial activity against Staphylococcus aureus Oxford after 18 to 24 hrs by broth microdilution method; format: functional
Haemophilus influenzae [11] = test: Antibacterial activity against AcrB deficient Haemophilus influenzae H128 after 18 to 24 hrs by broth microdilution method; format: functional
Pseudomonas aeruginosa [12] = test: Antibacterial activity against Pseudomonas aeruginosa PAO322 after 18 to 24 hrs by broth microdilution method; format: functional
Streptococcus pneumoniae = test: Antibacterial activity against Streptococcus pneumoniae 1629 after 18 to 24 hrs by broth microdilution method; format: functional
L5178Y = test: Cytotoxicity against TK +/- expressing mouse L5178Y cells; format: cell-based
Summary of the method: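 Mouse lymphoma cell line (described as lung lymphoma) used for general cytotoxicity, tested up to a highest concentration of 100 μM.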

DNA ligase [13] = target: T1, DNA ligase; test: Binding affinity to C-terminal 6xHis-tagged Staphylococcus aureus DNA ligase (1 to 312) expressed in Escherichia coli BL21 (DE3) by ITC assay
Acinetobacter baumannii [14] = test: Antibacterial activity against Acinetobacter baumannii BM4652 expressing efflux transporter mutant after 18 to 24 hrs by broth microdilution method
Escherichia coli [15] = test: Antibacterial activity against TolC deficient Escherichia coli TOP10 by broth microdilution method; format: functional
Staphylococcus aureus [16] = test: Antibacterial activity against Staphylococcus aureus RN4220 expressing pYH4 by broth microdilution method in absence of anhydrotetracycline; format: functional
Escherichia coli [17] = test: Antibacterial activity against TolC deficient Escherichia coli TOP10 expressing LigA R518H mutant by broth microdilution method; format: functional
Staphylococcus aureus [18] = test: Antibacterial activity against Staphylococcus aureus RN4220 expressing pYH4 by broth microdilution method in presence of anhydrotetracycline; format: functional
Staphylococcus aureus [19] = test: Antibacterial activity against Staphylococcus aureus RN4220 expressing pYH4-YerG/LigA by broth microdilution method in presence of anhydrotetracycline; format: functional
Escherichia coli [20] = test: Antibacterial activity against TolC deficient Escherichia coli TOP10 expressing LigA G180E mutant by broth microdilution method; format: functional
Staphylococcus aureus [21] = test: Antibacterial activity against Staphylococcus aureus RN4220 expressing pYH4-YerG/LigA by broth microdilution method in absence of anhydrotetracycline; format: functional
[22] = Inhibition of Escherichia coli LigA
Escherichia coli [23] = test: Antibacterial activity against TolC deficient Escherichia coli TOP10 expressing LigA R150S mutant by broth microdilution method; format: functional

T1 sequence (Q9AIU7 whole entry): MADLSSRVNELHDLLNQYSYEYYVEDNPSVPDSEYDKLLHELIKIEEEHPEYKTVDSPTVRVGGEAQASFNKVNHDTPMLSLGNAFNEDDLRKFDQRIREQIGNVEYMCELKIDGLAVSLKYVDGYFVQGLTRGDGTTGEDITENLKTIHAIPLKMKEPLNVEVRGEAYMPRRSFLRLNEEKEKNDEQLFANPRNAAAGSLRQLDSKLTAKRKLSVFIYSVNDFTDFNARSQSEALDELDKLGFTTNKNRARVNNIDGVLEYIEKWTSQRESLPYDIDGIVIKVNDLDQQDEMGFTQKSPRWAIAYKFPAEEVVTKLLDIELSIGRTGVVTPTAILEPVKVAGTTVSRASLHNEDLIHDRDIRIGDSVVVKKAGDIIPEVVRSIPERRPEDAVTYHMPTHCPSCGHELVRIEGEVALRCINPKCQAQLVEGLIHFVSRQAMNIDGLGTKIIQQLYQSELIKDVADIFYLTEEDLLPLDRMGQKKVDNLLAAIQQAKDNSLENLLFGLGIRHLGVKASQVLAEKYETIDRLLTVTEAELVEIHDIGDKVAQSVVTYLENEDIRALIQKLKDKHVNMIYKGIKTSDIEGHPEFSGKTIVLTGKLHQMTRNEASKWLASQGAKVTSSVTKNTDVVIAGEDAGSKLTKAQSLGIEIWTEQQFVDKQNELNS

In the case of Cc1cccc(-c2nnc[nH]2)n1, the IC50 (DNA ligase [1]) is reported as 140 µM.

For CC(F)(F)c1cccc(-c2nnc[nH]2)n1, the IC50 (DNA ligase [1]) was 21 µM.

c1cc(-c2nnc[nH]2)nc(C2CCC2)c1 gave an IC50 (DNA ligase [1]) of 53 µM.

For OCCNc1cc(-c2n[nH]c3cnccc23)nc(C(F)(F)F)c1, the MIC (Klebsiella pneumoniae [2]) was over 128 µg/mL, the MIC (Escherichia coli [3]) was over 128 µg/mL and the MIC (Haemophilus influenzae [4]) was 128 µg/mL (≈ 396 µM). It also gave an MIC (Acinetobacter baumannii [5]) of over 128 µg/mL, an MIC (Klebsiella pneumoniae [6]) of over 128 µg/mL and an MIC (Streptococcus pyogenes) of 128 µg/mL (≈ 396 µM). For the same compound, the IC50 (DNA ligase [1]) was 0.23 µM, the MIC (Pseudomonas aeruginosa [7]) was over 128 µg/mL and the MIC (Escherichia coli [8]) was 128 µg/mL (≈ 396 µM). The solubility [9] was 113 µg/mL (≈ 350 µM), the MIC (Staphylococcus aureus [10]) was 8 µg/mL (≈ 24.7 µM) and the MIC (Haemophilus influenzae [11]) was 8 µg/mL (≈ 24.7 µM). It also gave an MIC (Pseudomonas aeruginosa [12]) of over 128 µg/mL, an MIC (Streptococcus pneumoniae) of 64 µg/mL (≈ 198 µM) and an IC50 (L5178Y) of 16 µg/mL (≈ 49.5 µM).

Work on Nc1nc(OCC2CCC2)nc2c1ncn2[C@@H]1O[C@H](CF)[C@@H](O)[C@H]1O yielded an MIC (Klebsiella pneumoniae [2]) of 8 µg/mL (≈ 22.6 µM), an MIC (Escherichia coli [3]) of over 128 µg/mL and an MIC (Haemophilus influenzae [4]) of 16 µg/mL (≈ 45.3 µM). It also gave an MIC (Acinetobacter baumannii [5]) of over 128 µg/mL, an MIC (Klebsiella pneumoniae [6]) of over 128 µg/mL and an MIC (Streptococcus pyogenes) of 8 µg/mL (≈ 22.6 µM). For the same compound, the MIC (Pseudomonas aeruginosa [7]) was over 128 µg/mL, the MIC (Escherichia coli [8]) was 8 µg/mL (≈ 22.6 µM) and the MIC (Staphylococcus aureus [10]) was 8 µg/mL (≈ 22.6 µM). For the same compound, the MIC (Haemophilus influenzae [11]) was 2 µg/mL (≈ 5.66 µM), the MIC (Pseudomonas aeruginosa [12]) was 64 µg/mL (≈ 181 µM) and the MIC (Streptococcus pneumoniae) was 2 µg/mL (≈ 5.66 µM).

Work on FC(F)(F)c1cccc(-c2n[nH]c3cnccc23)n1 yielded an IC50 (DNA ligase [1]) of 0.22 µM and a solubility [9] of 12 µg/mL (≈ 45.4 µM).

For COc1cccc(-c2nnc[nH]2)n1, the IC50 (DNA ligase [1]) was 130 µM.

In the case of FC(F)(F)c1cccc(-c2nc[nH]n2)n1, the IC50 (DNA ligase [1]) is reported as 16 µM.

Compound c1ccc(-c2nnc[nH]2)nc1 has an IC50 (DNA ligase [1]) of 300 µM.

Clc1cccc(-c2nc[nH]n2)n1 showed an IC50 (DNA ligase [1]) of 17 µM and a Kd (DNA ligase [13]) of 10 µM.

For Clc1cncc(-c2nnc[nH]2)n1, the Kd (DNA ligase [13]) was 38 µM.

For OCCNc1cc(C(F)(F)F)nc(-c2n[nH]c3cnccc23)n1, the MIC (Klebsiella pneumoniae [2]) was 32 µg/mL (≈ 98.7 µM), the MIC (Escherichia coli [3]) was over 128 µg/mL and the MIC (Haemophilus influenzae [4]) was 16 µg/mL (≈ 49.3 µM). For the same compound, the MIC (Acinetobacter baumannii [14]) was 32 µg/mL (≈ 98.7 µM), the MIC (Escherichia coli [15]) was 8 µg/mL (≈ 24.7 µM) and the MIC (Staphylococcus aureus [16]) was 8 µg/mL (≈ 24.7 µM). The MIC (Acinetobacter baumannii [5]) was over 128 µg/mL, the MIC (Klebsiella pneumoniae [6]) was over 128 µg/mL and the MIC (Streptococcus pyogenes) was 8 µg/mL (≈ 24.7 µM). For the same compound, the IC50 (DNA ligase [1]) was 0.015 µM, the MIC (Pseudomonas aeruginosa [7]) was over 128 µg/mL and the MIC (Escherichia coli [17]) was 64 µg/mL (≈ 197 µM). The MIC (Escherichia coli [8]) was 16 µg/mL (≈ 49.3 µM), the MIC (Staphylococcus aureus [18]) was 8 µg/mL and the MIC (Staphylococcus aureus [19]) was 128 µg/mL. It also gave an MIC (Escherichia coli [20]) of 64 µg/mL (≈ 197 µM), an MIC (Staphylococcus aureus [10]) of 4 µg/mL (≈ 12.3 µM) and an MIC (Haemophilus influenzae [11]) of 1 µg/mL (≈ 3.08 µM). For the same compound, the Kd (DNA ligase [13]) was 0.025 µM, the MIC (Pseudomonas aeruginosa [12]) was 32 µg/mL (≈ 98.7 µM) and the MIC (Streptococcus pneumoniae) was 2 µg/mL (≈ 6.17 µM). For the same compound, the IC50 (L5178Y) was over 36 µg/mL, the MIC (Staphylococcus aureus [21]) was 16 µg/mL (≈ 49.3 µM) and the IC50 [22] was 97 nM. For the same compound, the MIC (Escherichia coli [23]) was 64 µg/mL (≈ 197 µM).
